Platelet DG rel – platelet dense granule release activity. inhibition, %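 (compounds screened at 7.5 µM in platelet-rich plasma)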. human platelet-rich plasma, SFLLRN dense granule ATP release, luminescence. AID 1663. 0.22% of 300,000 active;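 active = mean replicate score, as percent of positive control, at or above 50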
TRPC4 agonist – TRPC4 (mouse) channel activation; AID 2237; HEK293 TRPC4beta/mu-opioid, Fluo4 calcium fluorescence; hits give high values; 0.49% of 310,000 active; B-score at 10 µM;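 active = B-score above 5 SD of library B-scores, and initial fluorescence ratio not above library mean plus 5 SD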;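 also: positive B-score marks a calcium rise read as TRPC4 activation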
Target sequence (Q9QUQ5 whole entry, looked up): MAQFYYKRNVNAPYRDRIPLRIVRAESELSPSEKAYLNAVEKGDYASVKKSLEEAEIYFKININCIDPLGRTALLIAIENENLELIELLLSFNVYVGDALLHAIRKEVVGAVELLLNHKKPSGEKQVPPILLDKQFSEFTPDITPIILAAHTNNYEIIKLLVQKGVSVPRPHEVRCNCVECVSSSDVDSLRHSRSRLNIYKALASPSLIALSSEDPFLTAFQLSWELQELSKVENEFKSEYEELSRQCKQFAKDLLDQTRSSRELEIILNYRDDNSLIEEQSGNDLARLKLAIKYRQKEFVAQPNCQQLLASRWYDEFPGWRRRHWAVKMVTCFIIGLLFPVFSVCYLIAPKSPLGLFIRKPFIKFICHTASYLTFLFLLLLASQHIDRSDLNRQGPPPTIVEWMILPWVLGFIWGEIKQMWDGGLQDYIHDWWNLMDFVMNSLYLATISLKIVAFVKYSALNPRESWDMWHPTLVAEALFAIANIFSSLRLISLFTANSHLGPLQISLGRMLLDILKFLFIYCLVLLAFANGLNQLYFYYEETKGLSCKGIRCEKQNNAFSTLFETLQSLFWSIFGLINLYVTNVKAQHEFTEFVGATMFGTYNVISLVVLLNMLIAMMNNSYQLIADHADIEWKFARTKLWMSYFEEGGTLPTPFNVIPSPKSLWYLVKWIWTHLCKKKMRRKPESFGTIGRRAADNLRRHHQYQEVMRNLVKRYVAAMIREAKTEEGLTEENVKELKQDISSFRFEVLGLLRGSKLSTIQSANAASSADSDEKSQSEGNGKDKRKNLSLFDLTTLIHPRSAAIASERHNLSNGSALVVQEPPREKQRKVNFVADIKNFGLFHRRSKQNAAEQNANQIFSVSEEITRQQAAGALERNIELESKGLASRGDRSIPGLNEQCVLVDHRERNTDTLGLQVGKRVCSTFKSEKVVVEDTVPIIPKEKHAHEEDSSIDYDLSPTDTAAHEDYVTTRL
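Technique: kinetic Fluo4 calcium fluorescence; Test system: TRPC4beta and mu-opioid receptor HEK293 stable cells; Measure: B-scored integrated calcium fluorescence ratio; Benchmarks: low control buffer alone, high control maximal DAMGO; Schedule: 45 min room-temperature Fluo4 loading, 110 s read.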
TRPC4 PAM – allosteric potentiators of mouse TRPC4 channel | Q9QUQ5 | HEK293 TRPC4beta/mu-opioid, DAMGO EC20, Fluo-4 Ca2+ flux; hits give high values | B-score at 10 µM | 0.42% of 310,000 active | AID 2227;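 active = B-score of calcium response area above 5 SD of library B-scores, with initial fluorescence ratio within 5 SD of library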
TRPC6 inhibitor – mouse TRPC6 channel inhibition; HEK293-TRPC6, membrane potential dye, ACh-evoked depolarization; hits give low values; B-score at 10 µM; 1.1% of 310,000 active; AID 2553;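 active = B-score under library mean minus 3 SD, initial fluorescence not abnormally high, positive integrated signal ratio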;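 also: B-score derived from integrated fluorescence ratio over the kinetic read; more negative B-score means stronger inhibition of depolarization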
TRPC4 block – blocks the mouse TRPC4 cation channel. B-score at 10 µM. Q9QUQ5. HEK293 TRPC4beta/mu-opioid, DAMGO-evoked Fluo4 calcium flux; hits give low values. 0.39% of 300,000 active;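 active = B-score over 3 SD under the library average, no early fluorescence shift, positive overall ratio signal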
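Test system – stable TRPC4beta/mu-opioid receptor HEK293 cells · Probe or stimulus – DAMGO, a submaximal dose followed by a maximal one · Dosing – one concentration per compound · Signal – Fluo4 calcium fluorescence by kinetic imaging, 5 s 1 Hz baseline · Evaluation – per-well B score of integrated baseline-normalized Fluo4 ratio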
TRPC6 act – mouse TRPC6 channel activation; AID 2550; HEK293-TRPC6 membrane potential dye fluorescence; hits give high values; B-score at 10 µM; 0.13% of 310,000 active;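 active = B-score of the integrated fluorescence ratio above library mean plus 3 SD, and starting fluorescence ratio within library mean plus 5 SD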;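 also: higher score means more depolarization so channel activation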
TRPC4 spec 2 – mouse TRPC4 off-target activity of TRPC6 inhibitors, second screen; 42% of 920 active; AID 2776; HEK293 TRPC4/MOR, membrane potential dye fluorescence; channel activated by saturating DAMGO dose; inhibition, % at 10 µM; shares compounds with TRPC6 inhibitor;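 active = compounds whose fluorescence signal differed from control wells by over 3 SD, either direction, in both duplicate plates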
TRPC4 spec – selectivity of TRPC6 inhibitors: effect on mouse TRPC4; shares compounds with TRPC6 inhibitor; HEK293 TRPC4/mu-opioid, membrane potential fluorescence; activity change, negative = inhibition, % at 10 µM; 61% of 920 active; AID 2777;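 active = rise or fall in signal beyond 3 SD of buffer-only wells in both replicate plates, either sign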;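 also: integrated kinetic ratio of fluorescence range over baseline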
HEK293 MPD ctr 2-1 – second counter-screen for TRPC6 inhibitors: parental HEK293 cells; shares compounds with TRPC6 inhibitor; parental HEK293 membrane potential dye fluorescence; maximal acetylcholine challenge after compound addition; signal change vs control, % at 10 µM; 31% of 920 active; AID 2779;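 active = membrane potential signal moving either way by over 3 SD of the maximum-effect control, in both duplicate plates, meaning non-specific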
HEK293 MPD ctr-1 – checks TRPC6 inhibitor effects in parental HEK293 cells. AID 2780. shares compounds with TRPC6 inhibitor. 60% of 920 active. membrane potential signal change, % at 10 µM. parental HEK293 membrane potential dye fluorescence;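 active = membrane potential signal shifting up or down by more than 3 SD of buffer-only wells, on both duplicate plates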
HEK293 MPD ctr-2 – counter-screen for TRPC6 modulators: effect in parental HEK293 cells; shares compounds with TRPC6 inhibitor; membrane potential dye fluorescence; membrane potential signal change, % at 10 µM; 51% of 2,400 active;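 active = membrane potential signal moves up or down beyond 5 SD from buffer-only wells, on both duplicate plates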
HEK293 MPD ctr 2-2 – parental HEK293 nonspecific activity of TRPC6 modulators, second screen | shares compounds with TRPC6 inhibitor | AID 488926 | inhibition, % at 10 µM | membrane potential dye fluorescence; after compound, maximal acetylcholine stimulation | 14% of 2,400 active;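 active = membrane potential signal drops by more than 5 SD from the mean control signal, in both duplicate plates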
TRPC4 ctr mod – tests whether TRPC6 modulators also affect mouse TRPC4; 69% of 2,400 active; HEK293 TRPC4/mu-opioid, membrane potential fluorescence; AID 488927; percent change from control (negative = decrease, positive = increase), % at 10 µM; shares compounds with TRPC6 inhibitor;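 active = membrane potential signal moved up or down beyond 5 SD of buffer control wells, in both duplicate plates, actives on both sides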
TRPC4 ctr inh 2 – mouse TRPC4 off-target activity of TRPC6 modulators, second screen; shares compounds with TRPC6 inhibitor; HEK293 TRPC4/mu-opioid, membrane potential dye fluorescence; stimulated with maximal-effect DAMGO; inhibition, % at 10 µM; 55% of 2,400 active;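 active = drop in membrane potential signal beyond 5 SD of the control wells in both duplicate plates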;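 also: TRPC4 counter screen for TRPC6 hits run under conditions tuned for TRPC6 not TRPC4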
TRPC6 block conf – confirmation of mouse TRPC6 inhibitors; shares compounds with TRPC6 inhibitor; HEK293-TRPC6, membrane potential dye, ACh-evoked depolarization; inhibition, % at 10 µM; 43% of 3,300 active; AID 488960;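 active = fluorescence ratio falls more than 5 SD below the full-stimulation control mean, in both duplicate runs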;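 also: integrated fluorescence ratio of peak minus minimum over baseline after agonist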
TRPC6 act conf – mouse TRPC6 activator confirmation | activation, % at 10 µM | HEK293-TRPC6 membrane potential dye fluorescence, FDSS | shares compounds with TRPC6 inhibitor | 11% of 2,800 active;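 active = ratio signal rise beyond 5 SD above unstimulated control wells' mean, seen in both duplicate runs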
Each line names hits and unclear results; the compound was inactive in the other large screens (follow-up assays come after a bar, where shown). Sampled rows, rich in hits. Any-hit rate of the full collection: about 2.5%.

COc1ccc(N(CC(=O)NCCSC2CCCCC2)S(=O)(=O)c2ccccc2)cc1OC	none
O=C(N=Nc1c(O)[nH]c2ccccc12)c1ccco1	none
COc1cccc2c3c(c(C)nc12)CCN3c1ccccc1	TRPC6 inhibitor -8.49 | HEK293 MPD ctr-2 -182.5% | HEK293 MPD ctr 2-2 inactive | TRPC4 ctr mod -33.0% | TRPC4 ctr inh 2 72.0% | TRPC6 block conf 68.5% | TRPC6 act conf inactive
COC(=O)C[C@H]1c2cc(C(F)(F)F)ccc2S(=O)(=O)N1Cc1ccc(OC)cc1	none
CCOc1ccccc1CSc1nc2ccccc2[nH]1	TRPC6 inhibitor -5.77 | HEK293 MPD ctr-2 inactive | HEK293 MPD ctr 2-2 inactive | TRPC4 ctr mod inactive | TRPC4 ctr inh 2 inactive | TRPC6 block conf inactive | TRPC6 act conf inactive
N#Cc1nc(Cc2cccc3ccccc23)oc1NCCN1CCCCC1	TRPC6 inhibitor -5.2 | HEK293 MPD ctr-2 106% | HEK293 MPD ctr 2-2 inactive | TRPC4 ctr mod 10% | TRPC4 ctr inh 2 63% | TRPC6 block conf inactive
CCOC(=O)c1cnc2c(C(F)(F)F)cccc2c1NCCCN1CCOCC1	TRPC6 inhibitor -7.2 | HEK293 MPD ctr-2 -185% | HEK293 MPD ctr 2-2 inactive | TRPC4 ctr mod -34% | TRPC4 ctr inh 2 52% | TRPC6 block conf inactive | TRPC6 act conf inactive
O=C(CN(Cc1ccco1)C(=O)CNS(=O)(=O)c1ccc(F)cc1)NCCc1ccccc1	TRPC6 inhibitor -5.29 (no result: Platelet DG rel) | HEK293 MPD ctr-2 inactive | HEK293 MPD ctr 2-2 inactive | TRPC4 ctr mod 12.5% | TRPC4 ctr inh 2 inactive | TRPC6 block conf inactive | TRPC6 act conf inactive
CCN(CC)CCSc1nnc(Nc2ccccc2)n1-c1ccccc1	TRPC6 inhibitor -7.8 | TRPC4 spec 2 inactive | TRPC4 spec 2.4% | HEK293 MPD ctr 2-1 inactive | HEK293 MPD ctr-1 3.4% | TRPC6 block conf inactive | TRPC6 act conf inactive
CN1CCc2c(sc3c2c(=O)n(-c2ccccc2)c2nncn32)C1	TRPC6 inhibitor -5.92 | HEK293 MPD ctr-2 -101.0% | HEK293 MPD ctr 2-2 inactive | TRPC4 ctr mod -20.5% | TRPC4 ctr inh 2 inactive | TRPC6 block conf inactive | TRPC6 act conf inactive
CN1CCN(CCCN2c3ccccc3Sc3ccc(Cl)cc32)CC1	none
O=C(CCCc1c[nH]c2ccccc12)NCC1COc2ccccc2O1 (stereo unspecified)	none
CCOc1ccc(C(=O)NCCc2cnc[nH]2)cc1	none
COc1ccc(N2CCN(c3nc4ccccc4n3CC(=O)c3ccccc3)CC2)cc1	none
O/C(=C\c1ccc2ccccc2n1)c1ccncc1	TRPC4 agonist 66, TRPC6 act 46 | HEK293 MPD ctr-2 active | HEK293 MPD ctr 2-2 active | TRPC4 ctr mod 186% | TRPC4 ctr inh 2 48% | TRPC6 act conf 314%
Cc1c(CCCN)c2ccccc2n1Cc1ccccc1	TRPC6 inhibitor -7.3 | TRPC4 spec 2 55% | TRPC4 spec inactive | HEK293 MPD ctr 2-1 inactive | HEK293 MPD ctr-1 -196% | TRPC6 block conf inactive | TRPC6 act conf inactive
O=Nc1c(O)n(Cc2ccccc2)c2ccccc12	none
COc1cccc2c(Cl)c(CC=C(Cl)Cl)c(C)nc12	none
O=C(N/N=C/c1cccnc1)c1ccc([N+](=O)[O-])cc1	TRPC6 inhibitor -5.3 | HEK293 MPD ctr-2 -196% | HEK293 MPD ctr 2-2 inactive | TRPC4 ctr mod -36% | TRPC4 ctr inh 2 30% | TRPC6 block conf inactive | TRPC6 act conf inactive
COc1ccc(S(=O)(=O)NCC(c2ccc(C)cc2)N2CCN(C)CC2)cc1 (stereo unspecified)	none
CCN(CC#CCC(O)(c1ccccc1)C1CCCC1)C(C)C (stereo unspecified)	TRPC6 inhibitor -5.6 | HEK293 MPD ctr-2 188% | HEK293 MPD ctr 2-2 inactive | TRPC4 ctr mod 34% | TRPC4 ctr inh 2 inactive | TRPC6 block conf 56%
CCOC(=O)c1c(NC(=O)CSc2ncccn2)sc2c1CCN(Cc1ccccc1)C2	TRPC6 inhibitor -5.55 | HEK293 MPD ctr-2 inactive | HEK293 MPD ctr 2-2 inactive | TRPC4 ctr mod -20.5% | TRPC4 ctr inh 2 35.0% | TRPC6 block conf inactive | TRPC6 act conf inactive
Cc1ccc2nc(N(CCN(C)C)C(=O)c3cc(Cl)sc3Cl)sc2c1	none
Cc1ccc(F)cc1NC(=O)N1CCN(c2ccnc3cc(Cl)ccc23)CC1	TRPC6 inhibitor -5.3 | HEK293 MPD ctr-2 -94% | HEK293 MPD ctr 2-2 inactive | TRPC4 ctr mod -24% | TRPC4 ctr inh 2 inactive | TRPC6 block conf inactive | TRPC6 act conf inactive
O=C(Nc1ccc2c(c1)CCC2)c1cnc(Cl)c(Cl)c1	none
CCC(COC(=O)Nc1cccc(C)c1)NC(=O)OCC(C)C (stereo unspecified)	TRPC6 inhibitor -5.1 | HEK293 MPD ctr-2 inactive | HEK293 MPD ctr 2-2 inactive | TRPC4 ctr mod inactive | TRPC4 ctr inh 2 inactive | TRPC6 block conf inactive | TRPC6 act conf inactive
O=C(NCCS(=O)(=O)NC1CCCC1)c1ccc(F)cc1	none

Bioassay records as filed in PubChem BioAssay.
